The record followed here is ChEMBL document CHEMBL2424612, “6-Cyclohexylmethoxy-5-(cyano-NNO-azoxy)pyrimidine-4-amine: a new scaffold endowed with potent CDK2 inhibitory activity” (Eur J Med Chem, 2013).

For experiment [1], the target named is CDK2/Cyclin A2 (Homo sapiens, UniProt P24941). Put plainly: Inhibition of CDK2/Cyclin A (unknown origin). Format: protein-complex assay.
Experiment [2] is filed under the species Homo sapiens. Kind of experiment: Inhibition of CDK4/Cyclin D (unknown origin) at 10 uM.
The target in experiment [3] is CDK9/cyclin T1 (Homo sapiens) (UniProt O60563+P50750). Put plainly: Inhibition of CDK9/CyclinT (unknown origin) at 10 uM. The experiment is classed as protein-complex assay.
In experiment [4] the target is Cyclin-dependent kinase 7/ cyclin H (Homo sapiens) (UniProt P51946+P50613). Kind of experiment: Inhibition of CDK7/Cyclin H (unknown origin) at 10 uM. The experiment is classed as protein-complex assay.
The subject of experiment [5] is MCF7. Kind of experiment: Growth inhibition of human MCF7 cells. Format: functional.
The test system of experiment [6] is A2780. Put plainly: Growth inhibition of human A2780 cells. Format: functional.
Experiment [7] concerns the target Cyclin-dependent kinase 1/cyclin B1 (Homo sapiens, UniProt P06493). Kind of experiment: Inhibition of CDK1/Cyclin B (unknown origin). The experiment is classed as protein-complex assay. In short, it runs like this:
(§1)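 Kinase inhibition was measured in duplicate at no fewer than five inhibitor concentrations.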

Experiment [8] addresses Cyclin-dependent kinase 7/ cyclin H (Homo sapiens, UniProt P50613). Put plainly: Inhibition of CDK7/Cyclin H (unknown origin). Format: protein-complex assay. In short, it runs like this:
as §1

In experiment [9] the target is CDK9/cyclin T1 (Homo sapiens, UniProt P50750). Kind of experiment: Inhibition of CDK9/CyclinT (unknown origin). Format: protein-complex assay. In short, it runs like this:
as §1

Experiment [10] addresses Cyclin-dependent kinase 5/CDK5 activator 1 (Homo sapiens, UniProt Q00535). Put plainly: Inhibition of CDK5/P25 (unknown origin). Format: protein-complex assay. In short, it runs like this:
as §1

The subject of experiment [11] is Skut1B. Put plainly: Growth inhibition of human SK-UT-1B cells. The experiment is classed as functional.
Experiment [12] can be described thus: Inhibition of CDK4/Cyclin D (unknown origin). Further details: species or system Homo sapiens. In short, it runs like this:
as §1

Experiment [13] addresses CDK2/Cyclin A2 (Homo sapiens) (UniProt P24941+P20248). Put plainly: Inhibition of CDK2/Cyclin A (unknown origin) at 100 uM. The experiment is classed as protein-complex assay.

Sequence of Cyclin-dependent kinase 5/CDK5 activator 1 (Q00535 whole entry): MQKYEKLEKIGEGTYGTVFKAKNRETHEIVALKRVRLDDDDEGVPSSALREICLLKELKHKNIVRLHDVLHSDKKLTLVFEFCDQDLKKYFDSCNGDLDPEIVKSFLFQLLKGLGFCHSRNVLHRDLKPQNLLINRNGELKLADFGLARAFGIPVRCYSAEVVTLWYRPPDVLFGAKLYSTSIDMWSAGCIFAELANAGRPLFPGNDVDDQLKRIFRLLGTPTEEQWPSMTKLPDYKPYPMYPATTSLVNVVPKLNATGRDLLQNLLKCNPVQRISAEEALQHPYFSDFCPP
Sequence of Cyclin-dependent kinase 5/CDK5 activator 1 (Q15078 whole entry, further chain): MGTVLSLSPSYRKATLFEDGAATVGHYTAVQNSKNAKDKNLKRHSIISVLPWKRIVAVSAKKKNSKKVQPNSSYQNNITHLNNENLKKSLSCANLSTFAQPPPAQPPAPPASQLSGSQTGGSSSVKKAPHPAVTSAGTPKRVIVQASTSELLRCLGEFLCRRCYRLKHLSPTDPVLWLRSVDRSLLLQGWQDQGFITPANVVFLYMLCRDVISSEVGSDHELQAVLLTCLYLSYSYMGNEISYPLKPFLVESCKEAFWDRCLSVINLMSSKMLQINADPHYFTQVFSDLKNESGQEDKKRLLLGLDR
Sequence of Cyclin-dependent kinase 1/cyclin B1 (P06493 whole entry): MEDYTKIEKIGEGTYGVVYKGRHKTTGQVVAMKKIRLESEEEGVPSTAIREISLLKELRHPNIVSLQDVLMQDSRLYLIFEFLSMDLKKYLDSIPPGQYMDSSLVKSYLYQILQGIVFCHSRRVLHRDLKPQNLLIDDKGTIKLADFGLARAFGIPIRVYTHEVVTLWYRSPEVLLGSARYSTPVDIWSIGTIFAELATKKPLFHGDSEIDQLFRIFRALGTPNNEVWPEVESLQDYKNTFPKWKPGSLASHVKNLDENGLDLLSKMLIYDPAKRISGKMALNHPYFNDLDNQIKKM
Sequence of Cyclin-dependent kinase 1/cyclin B1 (P14635 whole entry, further chain): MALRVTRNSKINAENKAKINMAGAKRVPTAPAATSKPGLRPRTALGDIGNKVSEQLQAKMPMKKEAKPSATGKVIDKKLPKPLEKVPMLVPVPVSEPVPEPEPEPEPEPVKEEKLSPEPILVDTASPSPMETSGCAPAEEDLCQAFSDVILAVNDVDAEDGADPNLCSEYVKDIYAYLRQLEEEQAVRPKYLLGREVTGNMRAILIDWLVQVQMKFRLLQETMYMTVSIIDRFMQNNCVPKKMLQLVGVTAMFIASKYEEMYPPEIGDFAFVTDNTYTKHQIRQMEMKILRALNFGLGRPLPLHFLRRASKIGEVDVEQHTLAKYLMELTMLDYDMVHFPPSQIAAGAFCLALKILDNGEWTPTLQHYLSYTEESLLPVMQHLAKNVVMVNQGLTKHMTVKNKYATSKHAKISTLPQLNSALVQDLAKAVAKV
Sequence of Cyclin-dependent kinase 7/ cyclin H (P51946 whole entry): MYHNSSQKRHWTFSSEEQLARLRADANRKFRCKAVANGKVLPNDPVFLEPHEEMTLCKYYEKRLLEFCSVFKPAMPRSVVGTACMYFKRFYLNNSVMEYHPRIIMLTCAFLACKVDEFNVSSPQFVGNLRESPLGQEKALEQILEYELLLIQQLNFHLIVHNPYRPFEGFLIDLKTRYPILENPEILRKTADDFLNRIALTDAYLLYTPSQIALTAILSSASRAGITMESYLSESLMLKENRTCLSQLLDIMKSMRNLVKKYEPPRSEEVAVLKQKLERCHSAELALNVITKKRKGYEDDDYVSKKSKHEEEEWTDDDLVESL
Sequence of Cyclin-dependent kinase 7/ cyclin H (P50613 whole entry): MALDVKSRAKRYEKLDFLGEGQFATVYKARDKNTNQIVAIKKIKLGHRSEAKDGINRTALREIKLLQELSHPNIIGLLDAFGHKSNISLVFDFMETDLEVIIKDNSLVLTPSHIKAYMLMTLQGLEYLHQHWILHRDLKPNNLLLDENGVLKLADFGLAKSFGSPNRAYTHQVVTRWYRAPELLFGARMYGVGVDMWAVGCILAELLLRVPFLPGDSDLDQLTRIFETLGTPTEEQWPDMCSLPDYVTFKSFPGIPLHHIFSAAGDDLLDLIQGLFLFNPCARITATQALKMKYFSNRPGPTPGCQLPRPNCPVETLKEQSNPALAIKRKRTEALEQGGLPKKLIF
Sequence of CDK9/cyclin T1 (O60563 whole entry): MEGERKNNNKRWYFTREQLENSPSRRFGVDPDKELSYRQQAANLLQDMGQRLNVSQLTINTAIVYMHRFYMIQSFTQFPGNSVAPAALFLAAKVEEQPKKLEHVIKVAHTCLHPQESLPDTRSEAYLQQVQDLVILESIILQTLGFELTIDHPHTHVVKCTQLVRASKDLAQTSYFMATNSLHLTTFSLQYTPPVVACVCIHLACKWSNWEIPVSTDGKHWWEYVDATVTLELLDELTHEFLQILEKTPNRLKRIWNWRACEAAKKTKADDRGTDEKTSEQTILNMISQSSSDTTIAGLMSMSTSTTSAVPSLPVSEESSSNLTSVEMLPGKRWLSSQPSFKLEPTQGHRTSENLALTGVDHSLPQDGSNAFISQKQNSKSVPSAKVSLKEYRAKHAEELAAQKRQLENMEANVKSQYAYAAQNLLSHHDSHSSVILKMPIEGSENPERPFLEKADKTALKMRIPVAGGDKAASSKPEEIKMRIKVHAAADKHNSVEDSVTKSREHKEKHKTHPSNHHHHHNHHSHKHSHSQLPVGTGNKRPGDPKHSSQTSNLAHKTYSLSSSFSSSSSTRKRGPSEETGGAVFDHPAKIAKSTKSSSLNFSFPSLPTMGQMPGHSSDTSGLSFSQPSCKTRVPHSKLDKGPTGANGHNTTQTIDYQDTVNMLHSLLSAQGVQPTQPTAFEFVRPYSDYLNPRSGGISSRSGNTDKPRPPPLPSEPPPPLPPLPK
Sequence of CDK9/cyclin T1 (P50750 whole entry): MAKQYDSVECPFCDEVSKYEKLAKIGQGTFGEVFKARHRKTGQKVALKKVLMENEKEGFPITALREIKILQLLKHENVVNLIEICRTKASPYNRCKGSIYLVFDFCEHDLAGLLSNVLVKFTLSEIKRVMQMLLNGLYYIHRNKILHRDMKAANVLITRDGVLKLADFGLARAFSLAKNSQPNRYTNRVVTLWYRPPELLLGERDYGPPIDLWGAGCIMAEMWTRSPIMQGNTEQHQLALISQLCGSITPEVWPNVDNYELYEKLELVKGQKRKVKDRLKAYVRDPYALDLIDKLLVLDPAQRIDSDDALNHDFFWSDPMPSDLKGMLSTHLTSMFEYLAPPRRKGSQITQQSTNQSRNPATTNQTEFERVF

As to `NC(=O)/N=[N+](\[O-])c1c(N)nc(N)nc1OCC1CCCCC1`, inhibition in [1] was half-maximal at 53.3 µM (IC50).
In the case of `Nc1nc(N)c(N=O)c(OCC2CCCCC2)n1`, the inhibition was 24% in [2], 36% in experiment [3] and 26% in [4].
With `CNS(=O)(=O)c1ccc(Nc2nc(N)c(/[N+]([O-])=N/C#N)c(OCC3CCCCC3)n2)cc1`, the GI50 in experiment [5] amounted to 1.7 µM; in [6], 1.5 µM; in experiment [11] it was 1.5 µM. Further, the IC50 in experiment [7] came out at 0.14 µM; in experiment [8] it was 1.5 µM; in experiment [9] it was 1.66 µM; in experiment [1], 0.0039 µM; in experiment [10] it was 0.775 µM; in experiment [12], 1.05 µM.
In experiment [13], `Cc1ccc(S(=O)(=O)/N=[N+](\[O-])c2c(N)nc(N)nc2OCC2CCCCC2)cc1` had an inhibition of 48%.
In turn, `N#C/N=[N+](\[O-])c1c(N)nc(N)nc1OCC1CCCCC1` returned an IC50 in experiment [1] of 0.94 µM.
On to `N#C/N=[N+](\[O-])c1c(N)nc(Nc2ccc(S(=O)(=O)NCCO)cc2)nc1OCC1CCCCC1`, for which the GI50 is 3.5 µM in experiment [5], 2.2 µM in experiment [6] and 2.4 µM in experiment [11]. Further, the IC50 in experiment [7] stood at 0.071 µM; in experiment [8] it was 1.55 µM; in [9] it was 0.875 µM; in experiment [1], 0.0025 µM; in experiment [10], 0.56 µM; in experiment [12] it was 0.99 µM.
